The values below come from ChEMBL document CHEMBL1667773, “Synthesis and antifungal activity of furo[2,3-f]quinolin-5-ols” (2011).

SMILES strings stand for the structures. ≈ marks a conversion by molar mass, not a printed value.

The subject of one assay is Aspergillus flavus. The experiment in a line: Antifungal activity against Aspergillus flavus KCCM 11899 after 2 days by twofold broth dilution method. Type of assay: functional. The settings on record: KCCM 11899, 48 h. Put shortly: (§1)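 Twofold broth dilution in modified Sabouraud dextrose broth. Inoculum about 1 × 10⁵ cells/mL. Incubated at 37 °C and read after two days. MIC taken as the lowest concentration of agent tested, with fluconazole and 5-fluorocytosine as reference agents.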
(In broth dilution the organism is exposed to a series of concentrations in liquid medium.)

Another assay has as its system Pichia kudriavzevii. The experiment in a line: Antifungal activity against Candida krusei KCCM 11655 after 1 day by twofold broth dilution method. The settings on record: KCCM 11655, 24 h. It is filed as functional. An outline of the steps: (§2)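 Candida strains were tested by twofold serial broth dilution in modified Sabouraud dextrose broth at roughly 1 × 10⁵ cells/mL, held at 37 °C and read after one day. MIC was taken as the lowest agent concentration, against fluconazole and 5-fluorocytosine standards.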

In another assay the test system is Candida albicans. The experiment in a line: Antifungal activity against Candida albicans KCCM 50235 after 1 day by twofold broth dilution method. The conditions noted are these: KCCM 50235, 24 h. It is filed as functional. An outline of the steps:
as §2

In the next assay the test system is Candida tropicalis. The experiment in a line: Antifungal activity against Candida tropicalis KCCM 50662 after 1 day by twofold broth dilution method. The settings on record: KCCM 50662, 24 h. Type of assay: functional. An outline of the steps: as §2
The subject of the next assay is Cryptococcus neoformans. Kind of assay: Antifungal activity against Cryptococcus neoformans KCCM 50564 after 1 day by twofold broth dilution method. The conditions noted are these: KCCM 50564, 24 h.
Another assay has as its system Aspergillus niger. The experiment in a line: Antifungal activity against Aspergillus niger KCTC 1231 after 2 days by twofold broth dilution method. The conditions noted are these: KCTC 1231, 48 h. Type of assay: functional. Put shortly:
as §1

The term MIC denotes the lowest concentration found to suppress growth. A higher MIC goes with a need for much substance. For `CCOC(=O)c1c(N)oc2c1c(Sc1ccc(Cl)cc1)c(O)c1ncccc12`, the MIC with Aspergillus flavus came out at 3.2 µg/mL (≈ 7.71 µM); against Pichia kudriavzevii, 1.6 µg/mL (≈ 3.86 µM); in the assay with Candida albicans, 0.8 µg/mL (≈ 1.93 µM); in the assay on Candida tropicalis, 0.8 µg/mL (≈ 1.93 µM); with Cryptococcus neoformans, 25 µg/mL (≈ 60.3 µM); against Aspergillus niger, 3.2 µg/mL (≈ 7.71 µM).
For the compound `Cc1ccc2cccnc2c1[N+](=O)[O-]`, the MIC is more than 50 µg/mL against Aspergillus flavus; more than 50 µg/mL against Pichia kudriavzevii; more than 50 µg/mL in the assay on Candida albicans; more than 50 µg/mL against Candida tropicalis; 50 µg/mL (≈ 266 µM) with Cryptococcus neoformans; more than 50 µg/mL with Aspergillus niger.
On to `COC(=O)c1c(N)oc2c1c(C)c(O)c1ncccc12`, for which the MIC against Aspergillus flavus worked out at 3.2 µg/mL (≈ 11.8 µM); against Pichia kudriavzevii, 25 µg/mL (≈ 91.8 µM); against Candida albicans, 0.8 µg/mL (≈ 2.94 µM); in the assay on Candida tropicalis, 6.3 µg/mL (≈ 23.1 µM); with Cryptococcus neoformans it was 25 µg/mL (≈ 91.8 µM); against Aspergillus niger, 12.5 µg/mL (≈ 45.9 µM).
On to `OC(Cn1cncn1)(Cn1cncn1)c1ccc(F)cc1F` [FLUCONAZOLE], for which the MIC in the assay on Aspergillus flavus is 25 µg/mL (≈ 81.6 µM); against Pichia kudriavzevii it was 12.5 µg/mL (≈ 40.8 µM); against Candida albicans, 50 µg/mL (≈ 163 µM); with Candida tropicalis it was 6.3 µg/mL (≈ 20.6 µM); against Cryptococcus neoformans it was 6.3 µg/mL (≈ 20.6 µM); against Aspergillus niger, 12.5 µg/mL (≈ 40.8 µM).
Turning to `CCOC(=O)c1c(N)oc2c1c(SCC)c(O)c1ncccc12`, the MIC against Aspergillus flavus was 6.3 µg/mL (≈ 19 µM); in the assay on Pichia kudriavzevii, more than 50 µg/mL; against Candida albicans, 50 µg/mL (≈ 150 µM); with Candida tropicalis, 25 µg/mL (≈ 75.2 µM); against Cryptococcus neoformans, more than 50 µg/mL; with Aspergillus niger, 25 µg/mL (≈ 75.2 µM).
For `CCOC(=O)c1c(N)oc2c1c(SC)c(O)c1ncccc12`, the MIC in the assay with Aspergillus flavus stood at 50 µg/mL (≈ 157 µM); in the assay with Pichia kudriavzevii, 50 µg/mL (≈ 157 µM); in the assay with Candida albicans it was 12.5 µg/mL (≈ 39.3 µM); against Candida tropicalis, 12.5 µg/mL (≈ 39.3 µM); in the assay with Cryptococcus neoformans, 6.3 µg/mL (≈ 19.8 µM); in the assay on Aspergillus niger, 50 µg/mL (≈ 157 µM).
Take `CCOC(=O)c1c(N)oc2c1c(C)c(O)c1ncccc12`: the MIC with Aspergillus flavus is 12.5 µg/mL (≈ 43.7 µM); in the assay with Pichia kudriavzevii it was 25 µg/mL (≈ 87.3 µM); in the assay with Candida albicans, 6.3 µg/mL (≈ 22 µM); with Candida tropicalis, 25 µg/mL (≈ 87.3 µM); against Cryptococcus neoformans, 12.5 µg/mL (≈ 43.7 µM); in the assay with Aspergillus niger, more than 50 µg/mL.
As for `CCOC(=O)c1c(N)oc2c1c(Sc1ccccc1)c(O)c1ncccc12`, the MIC is 3.2 µg/mL (≈ 8.41 µM) against Aspergillus flavus; 3.2 µg/mL (≈ 8.41 µM) against Pichia kudriavzevii; 3.2 µg/mL (≈ 8.41 µM) in the assay on Candida albicans; 1.6 µg/mL (≈ 4.21 µM) in the assay with Candida tropicalis; 25 µg/mL (≈ 65.7 µM) against Cryptococcus neoformans; 3.2 µg/mL (≈ 8.41 µM) against Aspergillus niger.
Turning to `CCOC(=O)c1c(N)oc2c1c(Sc1cccc(F)c1)c(O)c1ncccc12`, the MIC was 12.5 µg/mL (≈ 31.4 µM) against Aspergillus flavus; 50 µg/mL (≈ 125 µM) in the assay with Pichia kudriavzevii; 50 µg/mL (≈ 125 µM) in the assay with Candida albicans; 50 µg/mL (≈ 125 µM) against Candida tropicalis; 50 µg/mL (≈ 125 µM) against Cryptococcus neoformans; 25 µg/mL (≈ 62.7 µM) in the assay with Aspergillus niger.
Consider `CCOC(=O)c1c(N)oc2c1c(Sc1ccc(O)cc1)c(O)c1ncccc12`, for which the MIC turned out to be 25 µg/mL (≈ 63.1 µM) against Aspergillus flavus; 25 µg/mL (≈ 63.1 µM) in the assay on Pichia kudriavzevii; 12.5 µg/mL (≈ 31.5 µM) against Candida albicans; 6.3 µg/mL (≈ 15.9 µM) with Candida tropicalis; 12.5 µg/mL (≈ 31.5 µM) in the assay with Cryptococcus neoformans; 3.2 µg/mL (≈ 8.07 µM) against Aspergillus niger.
As for `Nc1nc(=O)[nH]cc1F` [FLUCYTOSINE], the MIC with Aspergillus flavus worked out at 1.6 µg/mL (≈ 12.4 µM); with Pichia kudriavzevii, 3.2 µg/mL (≈ 24.8 µM); against Candida albicans it was 3.2 µg/mL (≈ 24.8 µM); against Candida tropicalis, 3.2 µg/mL (≈ 24.8 µM); against Cryptococcus neoformans it was 6.3 µg/mL (≈ 48.8 µM); with Aspergillus niger it was 3.2 µg/mL (≈ 24.8 µM).
As for `COC(=O)c1c(N)oc2c1c(Br)c(O)c1ncccc12`, the MIC with Aspergillus flavus is 25 µg/mL (≈ 74.2 µM); against Pichia kudriavzevii it was 25 µg/mL (≈ 74.2 µM); in the assay on Candida albicans, 50 µg/mL (≈ 148 µM); against Candida tropicalis, 6.3 µg/mL (≈ 18.7 µM); against Cryptococcus neoformans, 12.5 µg/mL (≈ 37.1 µM); in the assay on Aspergillus niger it was 25 µg/mL (≈ 74.2 µM).
With `CCOC(=O)c1c(N)oc2c1c(Sc1ccc(F)cc1)c(O)c1ncccc12`, the MIC amounted to 6.3 µg/mL (≈ 15.8 µM) against Aspergillus flavus; 50 µg/mL (≈ 125 µM) with Pichia kudriavzevii; 50 µg/mL (≈ 125 µM) against Candida albicans; 50 µg/mL (≈ 125 µM) in the assay with Candida tropicalis; 50 µg/mL (≈ 125 µM) in the assay on Cryptococcus neoformans; 50 µg/mL (≈ 125 µM) against Aspergillus niger.
For `CCOC(=O)c1c(N)oc2c1c(Sc1cccc(Cl)c1)c(O)c1ncccc12`, the MIC against Aspergillus flavus is 12.5 µg/mL (≈ 30.1 µM); with Pichia kudriavzevii it was 6.3 µg/mL (≈ 15.2 µM); in the assay with Candida albicans, 6.3 µg/mL (≈ 15.2 µM); in the assay on Candida tropicalis, 12.5 µg/mL (≈ 30.1 µM); against Cryptococcus neoformans, 1.6 µg/mL (≈ 3.86 µM); against Aspergillus niger, 3.2 µg/mL (≈ 7.71 µM).
Regarding `CCOC(=O)c1c(N)oc2c1c(Sc1ccc(C)cc1)c(O)c1ncccc12`, the MIC in the assay with Aspergillus flavus is 50 µg/mL (≈ 127 µM); against Pichia kudriavzevii it was 50 µg/mL (≈ 127 µM); against Candida albicans it was 6.3 µg/mL (≈ 16 µM); in the assay with Candida tropicalis, 12.5 µg/mL (≈ 31.7 µM); against Cryptococcus neoformans it was 12.5 µg/mL (≈ 31.7 µM); in the assay with Aspergillus niger it was 3.2 µg/mL (≈ 8.11 µM).
Turning to `CCOC(=O)c1c(N)oc2c1c(Br)c(O)c1ncccc12`, the MIC against Aspergillus flavus was found to be 6.3 µg/mL (≈ 17.9 µM); in the assay on Pichia kudriavzevii, 6.3 µg/mL (≈ 17.9 µM); with Candida albicans it was 12.5 µg/mL (≈ 35.6 µM); against Candida tropicalis, 6.3 µg/mL (≈ 17.9 µM); in the assay with Cryptococcus neoformans, 25 µg/mL (≈ 71.2 µM); against Aspergillus niger it was 6.3 µg/mL (≈ 17.9 µM).
As for `CCOC(=O)c1c(N)oc2c1c(Sc1ccc(C)c(C)c1)c(O)c1ncccc12`, the MIC against Aspergillus flavus is 6.3 µg/mL (≈ 15.4 µM); in the assay on Pichia kudriavzevii, 25 µg/mL (≈ 61.2 µM); against Candida albicans, 25 µg/mL (≈ 61.2 µM); in the assay on Candida tropicalis it was 12.5 µg/mL (≈ 30.6 µM); in the assay on Cryptococcus neoformans, 12.5 µg/mL (≈ 30.6 µM); with Aspergillus niger, 12.5 µg/mL (≈ 30.6 µM).
On to `CCOC(=O)c1c(N)oc2c1c(Sc1ccc(Br)cc1)c(O)c1ncccc12`, for which the MIC against Aspergillus flavus is 0.8 µg/mL (≈ 1.74 µM); against Pichia kudriavzevii it was 1.6 µg/mL (≈ 3.48 µM); against Candida albicans it was 1.6 µg/mL (≈ 3.48 µM); against Candida tropicalis, 0.8 µg/mL (≈ 1.74 µM); in the assay with Cryptococcus neoformans, 25 µg/mL (≈ 54.4 µM); in the assay with Aspergillus niger it was 1.6 µg/mL (≈ 3.48 µM).
Take `Nc1ccc(O)c2ncccc12`: the MIC against Aspergillus flavus is more than 50 µg/mL; against Pichia kudriavzevii it was more than 50 µg/mL; in the assay on Candida albicans, 50 µg/mL (≈ 312 µM); in the assay with Candida tropicalis, 50 µg/mL (≈ 312 µM); with Cryptococcus neoformans, more than 50 µg/mL; against Aspergillus niger, 50 µg/mL (≈ 312 µM).
In the case of `CCOC(=O)c1c(N)oc2c1c(Sc1ccc(OC)cc1)c(O)c1ncccc12`, the MIC in the assay with Aspergillus flavus amounted to 12.5 µg/mL (≈ 30.5 µM); against Pichia kudriavzevii, 6.3 µg/mL (≈ 15.3 µM); in the assay with Candida albicans it was 6.3 µg/mL (≈ 15.3 µM); against Candida tropicalis, 6.3 µg/mL (≈ 15.3 µM); against Cryptococcus neoformans it was 25 µg/mL (≈ 60.9 µM); against Aspergillus niger, 3.2 µg/mL (≈ 7.8 µM).
In the case of `CCOC(=O)c1c(N)oc2c1c(Sc1cccc(C)c1)c(O)c1ncccc12`, the MIC against Aspergillus flavus is 12.5 µg/mL (≈ 31.7 µM); against Pichia kudriavzevii, 25 µg/mL (≈ 63.4 µM); against Candida albicans it was 12.5 µg/mL (≈ 31.7 µM); in the assay on Candida tropicalis, 25 µg/mL (≈ 63.4 µM); in the assay with Cryptococcus neoformans, 3.2 µg/mL (≈ 8.11 µM); with Aspergillus niger it was 25 µg/mL (≈ 63.4 µM).
On to `CCOC(=O)c1c(N)oc2c1c(Sc1ccc(F)c(F)c1)c(O)c1ncccc12`, for which the MIC in the assay with Aspergillus flavus stood at 1.6 µg/mL (≈ 3.84 µM); with Pichia kudriavzevii it was 1.6 µg/mL (≈ 3.84 µM); with Candida albicans, 0.8 µg/mL (≈ 1.92 µM); with Candida tropicalis it was 1.6 µg/mL (≈ 3.84 µM); in the assay with Cryptococcus neoformans it was 50 µg/mL (≈ 120 µM); against Aspergillus niger, 1.6 µg/mL (≈ 3.84 µM).
Turning to `CCOC(=O)c1c(N)oc2c1c(Cl)c(O)c1ncccc12`, the MIC with Aspergillus flavus was more than 50 µg/mL; with Pichia kudriavzevii it was 6.3 µg/mL (≈ 20.5 µM); in the assay on Candida albicans, more than 50 µg/mL; against Candida tropicalis, 50 µg/mL (≈ 163 µM); against Cryptococcus neoformans it was 25 µg/mL (≈ 81.5 µM); with Aspergillus niger, more than 50 µg/mL.
